The values that follow come from ChEMBL document CHEMBL1137724, “2-Azetidinone derivatives: design, synthesis and evaluation of cholesterol absorption inhibitors” (2009).

Assay [1] deals with Hamster. Description: Hypocholesterolemic effect in high cholesterol-fed hamster assessed as reduction in plasma total cholesterol at 50 mg/kg, po for 7 days. The format is functional, Cricetinae. The arrangement: scale not given: the % may be the effect or the level left. An outline of the steps: (§1)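 Blood was collected at sacrifice on the last dosing day for lipid analysis. Plasma total cholesterol and HDL-C were measured by a commercial kit using a modified cholesterol oxidase method.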

For assay [2], the system named is Hamster. Description: Hypocholesterolemic effect in high cholesterol-fed hamster assessed as increase in HDL-cholesterol at 50 mg/kg, po for 7 days. The format is functional, Cricetinae. The method in brief: as §1

With `COc1ccc(N2C(=O)[C@H](CCC(O)(c3ccc(F)cc3)c3ccc(F)cc3)[C@H]2c2cc3c(cc2Br)OCO3)cc1`, the Activity in the assay on Hamster [1] is recorded as 19.8%; in the assay on Hamster [2], 31.8%.

Regarding `COc1ccc([C@@H]2[C@@H](CCC(=O)Nc3ccc(C)cc3)C(=O)N2c2ccc(OC)cc2)cc1`, the Activity in the assay on Hamster [1] (50 mg/kg) was 28.1%; in the assay on Hamster [2] (50 mg/kg) it was 21.7%.

With `COc1ccc([C@@H]2[C@@H](CCC(O)(c3ccccc3)c3ccccc3)C(=O)N2c2ccccc2C)cc1`, the Activity in the assay on Hamster [1] was 34.8%; in the assay with Hamster [2], 14.5%.

Turning to `Cc1ccccc1N1C(=O)[C@H](CCC(O)(c2ccc(F)cc2)c2ccc(F)cc2)[C@H]1c1ccc2c(c1)OCO2`, the figures for the Activity in the assay on Hamster [1] and in the assay on Hamster [2] were 10.4% and 24.8%, respectively.

Regarding `COc1ccc([C@@H]2[C@@H](CCC(=O)Nc3ccc(C)cc3)C(=O)N2c2ccccc2)cc1`, in the assay on Hamster [2] (50 mg/kg), the Activity was found to be 22.1%.

As for `COc1ccc([C@@H]2[C@@H](CCC(=O)Nc3ccc(Cl)cc3)C(=O)N2c2ccc(C)cc2)cc1`, the Activity in the assay with Hamster [1] stood at 31.6%; in the assay on Hamster [2] it was 13.7%.

On to `COc1ccc([C@@H]2[C@@H](CCC(=O)Nc3ccc(C)cc3)C(=O)N2c2ccc(OC)cc2)cc1` (relative stereo), for which the figures for the Activity with Hamster [1] (50 mg/kg) and in the assay on Hamster [2] (50 mg/kg) were 20.9% and 12.4%, respectively.

In the case of `COc1ccc([C@H]2[C@H](CCC(=O)Nc3ccc(Cl)cc3)C(=O)N2c2ccc(C)cc2)cc1` (relative stereo), the Activity stood at 26.3% in the assay with Hamster [1] and 17.8% with Hamster [2].

For `COc1ccc([C@@H]2[C@@H](CCC(O)(c3ccccc3)c3ccccc3)C(=O)N2c2ccc(F)cc2)cc1` (relative stereo), the Activity with Hamster [1] is reported as 16.3%; in the assay with Hamster [2], 35%.

Regarding `COc1ccc([C@@H]2[C@@H](CCC(=O)Nc3ccc(Cl)cc3)C(=O)N2c2ccc(OC)cc2)cc1` (relative stereo), the Activity is 16.3% in the assay with Hamster [1] and 20.1% in the assay on Hamster [2].

As for `COc1ccc([C@@H]2[C@@H](CCC(O)(c3ccc(F)cc3)c3ccc(F)cc3)C(=O)N2c2ccc(Br)cc2)cc1` (relative stereo), the Activity with Hamster [1] is recorded as 11.2%; with Hamster [2] it was 32.9%.

For `COc1ccc([C@@H]2[C@@H](CCC(=O)Nc3ccc(C)cc3)C(=O)N2c2ccccc2)cc1` (relative stereo), in the assay with Hamster [2] (50 mg/kg), the Activity is 13.9%.

As for `COc1ccc([C@@H]2[C@@H](CCC(=O)Nc3ccc(C)cc3)C(=O)N2c2ccc(C)cc2)cc1` (relative stereo), the Activity in the assay with Hamster [1] was found to be 18.7%; in the assay on Hamster [2] it was 23.9%.

With `O=C1[C@H](CCC(O)(c2ccccc2)c2ccccc2)[C@@H](c2ccc3c(c2)OCO3)N1c1ccc(Cl)cc1` (relative stereo), the Activity was determined as 28.7% in the assay with Hamster [1] and 11.4% in the assay on Hamster [2].

In the case of `O=C1[C@H](CC[C@H](O)c2ccc(F)cc2)[C@@H](c2ccc(O)cc2)N1c1ccc(F)cc1` [EZETIMIBE], the Activity was determined as 48.7% in the assay on Hamster [1] and 37.3% in the assay on Hamster [2].
